According to ChEMBL document CHEMBL1131724, “The structure-based design and synthesis of selective inhibitors of Trypanosoma cruzi dihydrofolate reductase” (Bioorg Med Chem Lett, 1999):

Key:
[1] = In vitro activity against the amastigote stage of the parasite cultured in mouse fibroblasts (L-6 cells); format: functional, cell-based
How it was run: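 L-6 mouse fibroblasts seeded, infected next day with trypomastigote T. cruzi expressing beta-galactosidase; after two days medium replaced with serial drug dilutions; four-day incubation; chlorophenol red beta-D-galactopyranoside substrate added, absorbance read at 540 nm 2-6 h later to quantify parasite growth; IC50 determined.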

[2] = Selectivity for Trypanosoma cruzi dihydrofolate reductase compared to human dihydrofolate reductase
Dihydrofolate reductase = target: T1, Dihydrofolate reductase (Homo sapiens, UniProt P00374); assay: Inhibitory activity against dihydrofolate reductase in humans
T1 sequence (P00374 whole entry): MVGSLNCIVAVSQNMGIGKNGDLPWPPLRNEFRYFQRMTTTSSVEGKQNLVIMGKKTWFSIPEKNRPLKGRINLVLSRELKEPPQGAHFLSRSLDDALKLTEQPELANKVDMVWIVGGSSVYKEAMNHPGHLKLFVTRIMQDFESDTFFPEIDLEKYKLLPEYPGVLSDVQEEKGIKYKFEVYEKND

| Compound | Selectivity [2] | Ki (Dihydrofolate reductase) | IC50 [1] |
| --- | --- | --- | --- |
| CCOC(=O)CCCN(Cc1cnc2nc(N)nc(N)c2n1)c1ccc(C(=O)NC(CCC(=O)OCC)C(=O)OCC)cc1 (stereo not given) | – | – | 61 µM |
| Nc1nc(N)c2nc(CN(CCCC(=O)O)c3ccc(C(=O)NC(CCC(=O)O)C(=O)O)cc3)cnc2n1 (stereo not given) | – | – | > 171 µM |
| CN(Cc1cnc2nc(N)nc(N)c2n1)c1ccc(C(=O)N[C@@H](CCC(=O)O)C(=O)O)cc1 [METHOTREXATE] | – | – | 9.2 µM |
| CCOC(=O)CCCCN(Cc1cnc2nc(N)nc(N)c2n1)c1ccc(C(=O)NC(CCC(=O)OCC)C(=O)OCC)cc1 (stereo not given) | 9.9 | 0.453 µM | 38.8 µM |

Further lines, with some results ahead:

| Selectivity [2] | Ki (Dihydrofolate reductase) | Compound | IC50 [1] |
| --- | --- | --- | --- |
| 8.9 | 0.00163 µM | Nc1nc(N)c2nc(CN(CCCCCC(=O)O)c3ccc(C(=O)NC(CCC(=O)O)C(=O)O)cc3)cnc2n1 (stereo not given) | 11.5 µM |
| 11.1 | 0.00145 µM | Nc1nc(N)c2nc(CN(CCCCC(=O)O)c3ccc(C(=O)NC(CCC(=O)O)C(=O)O)cc3)cnc2n1 (stereo not given) | > 167 µM |
| 8.71 | 0.485 µM | CCOC(=O)CCCCCN(Cc1cnc2nc(N)nc(N)c2n1)c1ccc(C(=O)NC(CCC(=O)OCC)C(=O)OCC)cc1 (stereo not given) | 53.5 µM |
